Test results published in PMC7337098 (Cell reports, 2020).
Where a name gives a salt, the structure may show the parent alone. Read-outs that look alike come from different tables or passages of the source.

Key:
[1] = molecular target: T1, P2X4R (Homo sapiens, UniProt Q99571); format: cell-based; conditions: P2X4R alone; 10 μM ivermectin pre-applied 10 s; ATP 1.3 μM; n = 7
T1 sequence (Q99571 1-388): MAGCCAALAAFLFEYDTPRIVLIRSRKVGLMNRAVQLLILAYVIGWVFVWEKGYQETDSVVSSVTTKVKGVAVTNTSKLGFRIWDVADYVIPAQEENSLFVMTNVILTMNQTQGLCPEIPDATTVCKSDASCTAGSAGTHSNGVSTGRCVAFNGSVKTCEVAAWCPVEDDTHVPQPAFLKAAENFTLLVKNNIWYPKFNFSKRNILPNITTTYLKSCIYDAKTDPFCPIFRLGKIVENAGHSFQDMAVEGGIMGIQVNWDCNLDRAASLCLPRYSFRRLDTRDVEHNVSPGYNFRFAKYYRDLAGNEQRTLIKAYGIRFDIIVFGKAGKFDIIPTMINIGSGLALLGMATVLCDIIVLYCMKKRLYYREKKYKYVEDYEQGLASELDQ
Method in brief: (§1)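 Xenopus oocytes (surgically harvested, collagenase-treated) co-injected with 25 pg P2X4R cRNA plus 2 ng TMEM163 cRNA, or 2 ng Neto2 cRNA as the control. TEVC at Vh −30 mV, room temperature, in 90 mM NaCl, 1 mM KCl, 2 mM CaCl2, 10 mM HEPES pH 7.4. […] Mean ± SEM; Student's t test.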

[2] = molecular target: T2, P2X4R with TMEM163 (Homo sapiens, UniProt Q99571); format: cell-based; conditions: 10 μM ivermectin pre-applied 10 s, ATP 1.3 μM, n = 7
T2 sequence (Q99571 1-388): T1 sequence (Q99571 1-388)
Method in brief: as §1

[3] = molecular target: T3, P2X3R (Homo sapiens, UniProt P56373); test: Calcium FLIPR ATP dose response, P2X3R-stable HEK cells transfected with pcDNA3; format: cell-based
T3 sequence (P56373 1-397): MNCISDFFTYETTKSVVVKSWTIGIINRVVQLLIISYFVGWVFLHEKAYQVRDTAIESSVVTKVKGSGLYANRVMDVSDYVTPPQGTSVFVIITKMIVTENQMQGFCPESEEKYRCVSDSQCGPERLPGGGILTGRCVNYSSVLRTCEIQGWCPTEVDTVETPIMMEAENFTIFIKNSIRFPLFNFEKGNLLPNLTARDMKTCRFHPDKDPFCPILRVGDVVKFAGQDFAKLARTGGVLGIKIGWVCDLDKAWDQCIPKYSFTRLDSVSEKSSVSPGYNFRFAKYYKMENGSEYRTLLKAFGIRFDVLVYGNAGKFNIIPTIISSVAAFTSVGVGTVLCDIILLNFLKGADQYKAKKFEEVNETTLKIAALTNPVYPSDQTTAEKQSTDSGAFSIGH

[4] = molecular target: T4, P2X3R with TMEM163 (Homo sapiens, UniProt P56373); test: Calcium FLIPR ATP dose response, P2X3R-stable HEK cells transfected with TMEM163; format: cell-based
T4 sequence (P56373 1-397): T3 sequence (P56373 1-397)
T4 sequence (Q8TC26 1-289 partner): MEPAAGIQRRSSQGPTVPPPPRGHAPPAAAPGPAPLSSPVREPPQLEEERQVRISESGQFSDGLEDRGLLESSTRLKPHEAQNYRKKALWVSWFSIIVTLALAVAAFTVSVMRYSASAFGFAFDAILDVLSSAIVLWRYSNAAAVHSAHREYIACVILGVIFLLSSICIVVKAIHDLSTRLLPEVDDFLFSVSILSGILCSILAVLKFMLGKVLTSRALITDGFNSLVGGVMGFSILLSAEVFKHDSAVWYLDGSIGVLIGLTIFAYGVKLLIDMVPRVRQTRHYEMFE

[5] = molecular target: T3, P2X3R; format: cell-based
[6] = molecular target: T4, P2X3R with TMEM163; format: cell-based
[7] = molecular target: T3, P2X3R; format: cell-based; conditions: 100 μM ATP, outside-out patch
[8] = molecular target: T4, P2X3R with TMEM163; format: cell-based; conditions: 100 μM ATP, outside-out patch
[9] = test system: P2XRs in DRG neurons; test: Whole-cell recording of ATP-evoked currents, primary DRG neurons from WT mice; format: cell-based; conditions: Mus musculus, DRG neuron, read-out: ATP EC50
[10] = test system: P2XRs in TMEM163 KO DRG neurons; format: cell-based; conditions: Mus musculus, DRG neuron, read-out: ATP EC50
[11] = test system: WT mice; test: ATP-evoked freezing behavior after hind paw injection; format: in vivo, mouse; conditions: 3 μmol ATP into hind paw, 4 min after injection, saline 6.7 ± 3.2 s
[12] = test system: endogenous P2 receptors in HEK cells; test: Calcium FLIPR response of HEK cells; format: cell-based, human; conditions: untransfected (Mock) HEK cells
[13] = test system: P2X3R and P2X2R; test: Calcium FLIPR assay, HEK cells stably expressing both P2X3R and P2X2R; format: cell-based, human; conditions: read-out: α,β-MeATP EC50, HEK cell lines stably expressing both P2X3R and P2X2R
[14] = test system: P2XR in cerebellar granule cells; format: cell-based, mouse; conditions: TNP-ATP 10 μM co-applied with ATP; untreated 23.55 ± 6.96 pA; n = 3

With ivermectin the “potentiation of ATP-evoked currents (ratio with and without ivermectin)” value [1] was 3.7 ± 0.5 times and the “potentiation of ATP-evoked currents (ratio with and without ivermectin)” value [2] was 1.9 ± 0.2 times.

`Nc1ncnc2c1ncn2[C@@H]1O[C@H](COP(=O)([O-])OP(=O)([O-])OP(=O)([O-])[O-])[C@@H](O)[C@H]1O.[Mg+2].[Mg+2]` [ATP, Adenosine 5′-triphosphate magnesium salt] showed a Hill coefficient [3] of 0.99 ± 0.03, an EC50 [4] of 1.27 ± 0.11 µM and a Hill coefficient ([4]; P2X3R with TMEM163, ATP calcium FLIPR dose response) of 0.73 ± 0.04. The EC50 [5] was 1.3 ± 0.23 µM, the Hill coefficient ([5]; P2X3R, ATP TEVC dose response) was 1.04 ± 0.14 and the EC50 ([6]; ATP EC50, 25 pg P2X3R with 2 ng TMEM163, TEVC, 20-min interval) was 0.261 ± 0.0272 µM. The Hill coefficient ([6]; P2X3R with TMEM163, ATP TEVC dose response) was 0.98 ± 0.15, the “mean rise time of ATP-evoked currents” value [7] was 0.43 ± 0.042 ms and the “mean rise time of ATP-evoked currents” value [8] was 0.50 ± 0.061 ms. The EC50 [9] was 5.92 ± 1.17 µM, the EC50 [10] was 31 ± 15.1 µM and the “mean cumulative duration of freezing behaviors” value [11] was 74 ± 7.1 s. The “ATP concentrations at which HEK cells (Mock) responded” value [12] was “above 1 μM”.

Work on `Nc1ncnc2c1ncn2[C@@H]1O[C@H](COP(=O)(O)CP(=O)(O)OP(=O)(O)O)[C@@H](O)[C@H]1O` [α,β-MeATP, α, β-Methyleneadenosine 5′-triphosphate lithium salt] yielded an EC50 [13] of 0.656 ± 0.0887 µM.

`Nc1ncnc2c1ncn2[C@@H]1O[C@H](COP(=O)(O)OP(=O)(O)OP(=O)(O)O)[C@H]2OC3(O[C@H]21)C([N+](=O)[O-])=CC(=[N+]([O-])[O-])C=C3[N+](=O)[O-]` (some centres unmarked) [TNP-ATP, TNP-ATP triethylammonium salt] gave an ATP-evoked current [14] of 0.53 ± 0.25 pA.
